# Laboratory results from PubChem BioAssay AID504331 (Broad Institute, 2011).
# “And” between values parts separate entries of the source, which are not always exact repeats. Identical values can stand only once. The source made the active and inactive calls.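 The calls were made as follows: active = compounds that lower cell viability with a fitted AC50 at most ten times their top valid dose; inconclusive = flat fit showing 30 to 70 percent loss, or poor fit; inactive = the rest.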
# System: U2OS HRE-luc cells viability, CellTiter-Glo luminescence
# Experiment: U2OS reporter cell viability with added iron – iron-supplemented medium, dry powder, cytotoxicity control for HIF pathway activator project, dose response (AID 504331)
# Settings: not given
# Method in brief: (§1)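 system = human U2OS osteosarcoma cells with 3xHRE-driven luciferase reporter | quantity = 6,000 cells per well | buffer or medium = phenol red-free DMEM, 10% FBS, 50 µM final ferric nitrate | dosing = 8 concentrations, 3-fold dilution steps | times = cells plated 24 h before dosing, 24 h compound exposure at 37 °C | technique = viability luminescence, CellTiter-Glo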
row,Compound,AC50
1,OCC1CCN(Cc2ccc(O)c3ncccc23)CC1,2.54 µM
2,Oc1ccc(CNC2CCc3ccccc32)c2cccnc12 (centres undefined),35.7 µM
3,Oc1ccc(CNC2Cc3ccccc3C2)c2cccnc12,22.5 µM
4,c1ccc(-c2csc(Nc3nc(-c4ccccn4)nnc3-c3ccccc3)n2)cc1,> 38 µM (inactive)
5,Oc1ccc(CN2CCC3CCCCC3C2)c2cccnc12 (centres undefined),22.5 µM
6,Oc1ccc(CN2CCc3ccccc3C2)c2cccnc12,23.3 µM and 24.6 µM
7,O=C(c1cc(-c2ccccc2)on1)N1CCN(c2ccncc2)CC1,> 38 µM (inactive)
8,c1ccc(-c2nnc(-c3ccccn3)nc2NCc2ccccn2)cc1,> 38 µM (inactive)
9,CC1CN(Cc2ccc(O)c3ncccc23)CC(C)O1 (centres undefined),15.6 µM
10,c1ccc(-c2nnc(-c3ccccn3)nc2N2CCC(c3ccccc3)C2)cc1 (centres undefined),13.6 µM
11,O=C(NC1CCc2ccccc2C1)c1cc(-c2ccccc2)on1 (centres undefined),> 38 µM (inactive)
12,COc1ccccc1N1CCN(Cc2ccc(O)c3ncccc23)CC1,33.2 µM
13,Cn1c(-c2ccccc2)cnc1Nc1nc(-c2ccccn2)nnc1-c1ccccc1,> 38 µM (inactive)
14,C[C@@H](Nc1nc(-c2ccccn2)nnc1-c1ccccc1)C1CCCCC1,32 µM

# System: not listed separately
# Experiment: as above
# Settings: U2OS HRE-luc cells viability, CellTiter-Glo luminescence; at 38 µM (top of the series)
# Method in brief: as §1
row,Compound,"activity change, negative = cytotoxicity"
1,N#CC1(c2ccccc2)CCN(Cc2ccc(O)c3ncccc23)CC1,10.7% (inactive)
2,O=C(Nc1cn2ccccc2n1)c1cc(-c2ccccc2)on1,15.5% (inactive)
3,c1ccc(-c2nnc(-c3ccccn3)nc2NCC2CCOCC2)cc1,5.99% (inactive)
4,O=C(NCC1CC1)c1cc(-c2ccccc2)on1,20.9% (inactive)
5,CN(C)c1nc(-c2ccccn2)nnc1-c1ccccc1,13.9% (inactive)
6,O=C(NCc1ccccc1)c1cc(-c2ccccc2)on1,6.28% (inactive)
7,O=C(Nc1cnc2ccccc2c1)c1cc(-c2ccccc2)on1,-0.953% (inactive)
8,O=C(NC1Cc2ccccc2C1)c1cc(-c2ccccc2)on1,-12.2% (inactive)
9,Cc1ccc(CNC(=O)c2cc(-c3ccccc3)on2)cc1,-12.1% (inactive)
10,Cc1ccccc1CNC(=O)c1cc(-c2ccccc2)on1,4.84% (inactive)
11,c1ccc(-c2nnc(Nc3nc(-c4ccccn4)nnc3-c3ccccc3)s2)cc1,5.32% (inactive)
12,O=C(Nc1ncc2ccccc2n1)c1cc(-c2ccccc2)on1,-12.2% (inactive)
13,c1ccc(-c2nnc(-c3ccccn3)nc2NCCCN2CCOCC2)cc1,9.59% (inactive)
14,Cc1cccc(NC(=O)c2cc(-c3ccccc3)on2)n1,-3.67% (inactive)
15,Cc1cccc(CNc2nc(-c3ccccn3)nnc2-c2ccccc2)c1,-8.02% (inactive)
16,c1ccc(-c2nnc(-c3ccccn3)nc2N2CCN(c3ccncc3)CC2)cc1,7.73% (inactive)
17,O=C(NCCN1CCCCC1)c1cc(-c2ccccc2)on1,14% (inactive)
18,O=C(c1cc(-c2ccccc2)on1)N1CCC(N2CCOCC2)CC1,5.61% (inactive)
19,c1ccc(-c2nnc(-c3ccccn3)nc2N2CCC(N3CCOCC3)CC2)cc1,5.36% (inactive)
20,CCCCNC(=O)c1cc(-c2ccccc2)on1,5.24% (inactive)
21,O=C(c1cc(-c2ccccc2)on1)N1CCC(N2CCCC2)CC1,-1.03% (inactive)
22,O=C(NCCCCO)c1cc(-c2ccccc2)on1,1.09% (inactive)
23,Oc1ccc(CN2CCC(Cc3ccccc3)CC2)c2cccnc12,-1.73% (inactive)
24,c1ccc(CNc2nc(-c3ccccn3)nnc2-c2ccccc2)cc1,0.83% (inactive)
25,O=C(c1cc(-c2ccccc2)on1)N1CCc2cccnc21,-7.82% (inactive)
26,O=C(NCCN1CCOCC1)c1cc(-c2ccccc2)on1,12.9% (inactive)
27,c1ccc(-c2nnc(-c3ccccn3)nc2N2CCC(C3CCCCC3)C2)cc1 (centres undefined),0.423% (inactive)
28,c1ccc(-c2nnc(-c3ccccn3)nc2NCC2CC2)cc1,4.24% (inactive)

row,Compound,"activity change, negative = cytotoxicity"
1,CN1CCN(c2nc(-c3ccccn3)nnc2-c2ccccc2)CC1,-22.1% (inactive)
2,O=C(NCC1CCCCC1)c1cc(-c2ccccc2)on1,-8.74% (inactive)
3,c1ccc(-c2nnc(-c3ccccn3)nc2NCc2cccnc2)cc1,17% (inactive)
4,O=C(Nc1ccc2ccccc2n1)c1cc(-c2ccccc2)on1,13% (inactive)
5,O=C(Nc1nc2ccccc2s1)c1cc(-c2ccccc2)on1,11.3% (inactive)
6,c1ccc(-c2cccc(CNc3nc(-c4ccccn4)nnc3-c3ccccc3)c2)cc1,-2.48% (inactive)
7,CC(C)(C)CCNC(=O)c1cc(-c2ccccc2)on1,-4% (inactive)
8,c1ccc(-c2nnc(-c3ccccn3)nc2NCCN2CCOCC2)cc1,-5.86% (inactive)
9,O=C(NCCCn1ccnc1)c1cc(-c2ccccc2)on1,-7.58% (inactive)
10,O=C(NCCCN1CCOCC1)c1cc(-c2ccccc2)on1,11% (inactive)
11,CN(C)CCNC(=O)c1cc(-c2ccccc2)on1,11% (inactive)
12,c1ccc(-c2nnc(-c3ccccn3)nc2NCCc2ccccn2)cc1,-1.62% (inactive)
13,Cc1ccccc1CNc1nc(-c2ccccn2)nnc1-c1ccccc1,-20% (inactive)
14,O=C(Nc1nc(-c2ccccc2)cs1)c1cc(-c2ccccc2)on1,8.59% (inactive)
15,OCCCNc1nc(-c2ccccn2)nnc1-c1ccccc1,12.8% (inactive)
16,O=C(Nc1nnc(-c2ccccc2)s1)c1cc(-c2ccccc2)on1,13.2% (inactive)
17,O=C(NCCCO)c1cc(-c2ccccc2)on1,-4.34% (inactive)
18,O=C(Nc1ncc(-c2ccccc2)o1)c1cc(-c2ccccc2)on1,1.13% (inactive)
19,Cn1c(NC(=O)c2cc(-c3ccccc3)on2)nc2ccccc21,15.8% (inactive)
20,CN1CCN(C(=O)c2cc(-c3ccccc3)on2)CC1,2.12% (inactive)
21,O=C(c1cc(-c2ccccc2)on1)N1CCC(CO)CC1,7.47% (inactive)
22,Cc1cccc(CNC(=O)c2cc(-c3ccccc3)on2)c1,-4.42% (inactive)
23,CC(C)(C)CCNc1nc(-c2ccccn2)nnc1-c1ccccc1,-21.1% (inactive)
24,C=CCNc1nc(-c2ccccn2)nnc1-c1ccccc1,6.06% (inactive)
25,Cc1ccc(NC(=O)c2cc(-c3ccccc3)on2)cn1,-4.1% (inactive)
26,CC(C)(C)OC(=O)N1CCN(Cc2ccc(O)c3ncccc23)CC1,8.63% (inactive)
27,Cn1c(-c2ccccc2)cnc1NC(=O)c1cc(-c2ccccc2)on1,-7.51% (inactive)
